Test results: ChEMBL document CHEMBL1156597, “Structure-activity relationship of kahalalide F synthetic analogues” (J Med Chem, 2008)

Assays:
[1] = test system: SK-BR-3; test: Cytotoxicity against human SKBR3 cells after 48 hrs by SRB assay; assay type: functional; conditions: SK-BR-3, 48 h; for CC50: read-out: LC50 (the source's name)
How it was run: (§1)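 Cells grown in RPMI 1640 with 10% FBS and penicillin/streptomycin at 37 °C and 5% CO₂, trypsinized, then seeded at 5 × 10³/well. After 18 h drug-free attachment, samples in DMSO/EtOH/PBS (0.5:0.5:99) were added for 48 h continuous exposure. Cells were fixed with cold TCA (1 h, 4 °C) and stained with SRB (10 min). Tris-solubilized stain read at 490 nm. Triplicate wells, mean ± SD; GI₅₀ derived.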

[2] = Cytotoxicity against human IGROV-ET cells after 48 hrs by SRB assay; assay type: functional; conditions: for CC50: read-out: LC50 (the source's name); how it was run: as §1
[3] = Cytotoxicity against human IGROV cells after 48 hrs by SRB assay; assay type: functional; conditions: for CC50: read-out: LC50 (the source's name); how it was run: as §1
[4] = test system: PANC-1; test: Cytotoxicity against human PANC1 cells after 48 hrs by SRB assay; assay type: functional; conditions: PANC-1, 48 h; for CC50: read-out: LC50 (the source's name); how it was run: as §1
[5] = Cytotoxicity against human HeLa-APL cells after 48 hrs by SRB assay; assay type: functional; how it was run: as §1
[6] = test system: HT-29; test: Cytotoxicity against human HT29 cells after 48 hrs by SRB assay; assay type: functional, cell-based; conditions: Homo sapiens, HT-29, 48 h; for CC50: read-out: LC50 (the source's name); how it was run: as §1
[7] = test system: HeLa; test: Cytotoxicity against human HeLa cells after 48 hrs by SRB assay; assay type: functional; conditions: for CC50: read-out: LC50 (the source's name); how it was run: as §1
[8] = test system: LoVo; test: Cytotoxicity against human doxorubicin resistant LoVo cells after 48 hrs by SRB assay; assay type: functional; conditions: for CC50: read-out: LC50 (the source's name); how it was run: as §1
[9] = test system: K562; test: Cytotoxicity against human K562 cells after 48 hrs by SRB assay; assay type: functional; conditions: K562, 48 h; for CC50: read-out: LC50 (the source's name); how it was run: as §1
[10] = test system: DU-145; test: Cytotoxicity against human DU145 cells after 48 hrs by SRB assay; assay type: functional, cell-based; conditions: Homo sapiens, DU-145, 48 h; for CC50: read-out: LC50 (the source's name); how it was run: as §1
[11] = test system: A549; test: Cytotoxicity against human A549 cells after 48 hrs by SRB assay; assay type: functional, cell-based; conditions: Homo sapiens, A549, 48 h; how it was run: as §1
[12] = test system: SK-MEL-28; test: Cytotoxicity against human SK-MEL-28 cells after 48 hrs by SRB assay; assay type: functional, cell-based; conditions: Homo sapiens, SK-MEL-28, 48 h; for CC50: read-out: LC50 (the source's name); how it was run: as §1
[13] = test system: LoVo; test: Cytotoxicity against human LoVo cells after 48 hrs by SRB assay; assay type: functional; conditions: for CC50: read-out: LC50 (the source's name)

| Compound | GI50 ([1]; read-out: GI50) [µM] | CC50 [1] [µM] | GI50 [2] [µM] | GI50 ([2]; read-out: GI50) [µM] | CC50 [2] [µM] | GI50 [3] [µM] | GI50 ([3]; read-out: GI50) [µM] | CC50 [3] [µM] | CC50 [4] [µM] | LC50 (concentration giving 50% net cell kill) [5] [µM] | CC50 [6] [µM] | CC50 [7] [µM] | GI50 [8] [µM] | CC50 [8] [µM] | CC50 [9] [µM] | GI50 [10] [µM] | GI50 ([10]; read-out: GI50) [µM] | CC50 [10] [µM] | LC50 [11] [µM] | GI50 ([11]; read-out: GI50) [µM] | also measured |
| --- | --- | --- | --- | --- | --- | --- | --- | --- | --- | --- | --- | --- | --- | --- | --- | --- | --- | --- | --- | --- | --- |
| C/C=C1\NC(=O)[C@H](c2ccccc2)NC(=O)[C@@H](C(C)C)NC(=O)[C@@H]([C@H](C)CC)NC(=O)[C@H](NC(=O)[C@H](NC(=O)[C@H](CCCN)NC(=O)[C@H]2CCCN2C(=O)[C@H](NC(=O)[C@@H](NC(=O)[C@@H](NC(=O)[C@H](NC(=O)CCCC(C)C)C(C)C)[C@@H](C)O)C(C)C)C(C)C)[C@H](C)CC)[C@H](C)OC(=O)[C@H](C(C)C)NC1=O | 0.438 | 0.36 | 0.797 | 0.806 | 0.536 | 0.72 | 0.503 | 0.498 | 1.66 | 0.912 | 0.416 | 0.903 | 0.409 | 0.333 | 1.81 | 0.872 | 0.872 | 0.872 | 1.09 | 1.09 | TGI [1]: 0.386 µM; GI50 [4]: 1.66 µM; TGI [4]: 1.66 µM; GI50 [9]: 1.81 µM; TGI [9]: 1.81 µM; TGI [11]: 1.09 µM; TGI [12]: 1.11 µM; GI50 ([12]; read-out: GI50): 1.11 µM; CC50 [12]: 1.11 µM; GI50 [13]: 0.417 µM; TGI [13]: 0.533 µM; CC50 [13]: 0.341 µM |
| C/C=C1\NC(=O)[C@H](Cc2ccccc2)NC(=O)[C@@H](C(C)C)NC(=O)[C@@H]([C@H](C)CC)NC(=O)[C@H](NC(=O)[C@H](NC(=O)[C@H](CCCNC(=O)CCC2CCCCC2)NC(=O)[C@H]2CCCN2C(=O)[C@H](NC(=O)[C@@H](NC(=O)[C@@H](NC(=O)[C@H](NC(=O)CCCC(C)C)C(C)C)[C@@H](C)O)C(C)C)C(C)C)[C@H](C)CC)[C@H](C)OC(=O)[C@H](C(C)C)NC1=O | 0.0362 | 0.0947 | 0.158 | 0.103 | 0.547 | 0.0898 | 0.0481 | 0.459 | 0.163 | 0.893 | 0.13 | 0.799 | 0.0935 | 0.0938 | 0.0177 | 0.176 | 0.0766 | 0.853 | 0.365 | 0.109 | GI50 [1]: 0.039 µM; GI50 [5]: 0.166 µM; TGI [5]: 0.264 µM; GI50 [6]: 0.0666 µM; TGI [6]: 0.085 µM; GI50 [7]: 0.0836 µM; TGI [7]: 0.175 µM; TGI [8]: 0.0937 µM; GI50 [11]: 0.196 µM; GI50 [12]: 0.15 µM; GI50 ([12]; read-out: GI50): 0.0943 µM; CC50 [12]: 0.327 µM; GI50 [13]: 0.0392 µM; TGI [13]: 0.0634 µM; CC50 [13]: 0.201 µM |
| C/C=C1\NC(=O)[C@H](Cc2ccccc2)NC(=O)[C@@H](C(C)C)NC(=O)[C@@H]([C@H](C)CC)NC(=O)[C@H](NC(=O)[C@H](NC(=O)[C@H](CCCNC(=O)/C=C/CCC)NC(=O)[C@H]2CCCN2C(=O)[C@H](NC(=O)[C@@H](NC(=O)[C@@H](NC(=O)[C@H](NC(=O)CCCC(C)C)C(C)C)[C@@H](C)O)C(C)C)C(C)C)[C@H](C)CC)[C@H](C)OC(=O)[C@H](C(C)C)NC1=O | 0.0557 | 0.102 | 0.25 | 0.205 | 0.517 | 0.221 | 0.179 | 0.467 | 1.67 | 0.802 | 0.268 | 0.908 | 0.14 | 0.0969 | 1.82 | 0.876 | 0.661 | 0.876 | 1.09 | 0.619 | GI50 [1]: 0.0678 µM; GI50 [4]: 1.67 µM; TGI [4]: 1.67 µM; GI50 [5]: 0.503 µM; TGI [5]: 0.514 µM; GI50 [6]: 0.126 µM; TGI [6]: 0.103 µM; GI50 [7]: 0.407 µM; TGI [7]: 0.67 µM; TGI [8]: 0.116 µM; GI50 [9]: 1.24 µM; TGI [9]: 1.82 µM; TGI [11]: 1.09 µM; TGI [12]: 1.12 µM; GI50 ([12]; read-out: GI50): 0.814 µM; CC50 [12]: 1.12 µM; GI50 [13]: 0.0756 µM; TGI [13]: 0.0824 µM; CC50 [13]: 0.0906 µM |
| C/C=C1\NC(=O)[C@H](Cc2ccc(-c3ccccc3)cc2)NC(=O)[C@@H](C(C)C)NC(=O)[C@@H]([C@H](C)CC)NC(=O)[C@H](NC(=O)[C@H](NC(=O)[C@H](CCCN)NC(=O)[C@H]2CCCN2C(=O)[C@H](NC(=O)[C@@H](NC(=O)[C@@H](NC(=O)[C@H](NC(=O)CCCC(C)C)C(C)C)[C@@H](C)O)C(C)C)C(C)C)[C@H](C)CC)[C@H](C)OC(=O)[C@H](C(C)C)NC1=O | 0.0689 | 0.968 | 0.23 | 0.134 | 0.536 | 0.159 | 0.253 | 0.564 | 1.4 | 1.12 | 0.516 | 0.812 | 0.177 | 0.284 | 1.42 | 0.146 | 0.166 | 0.129 | 0.947 | 0.0521 | TGI [1]: 0.183 µM; GI50 [4]: 1.24 µM; TGI [4]: 1.33 µM; GI50 [5]: 0.482 µM; TGI [5]: 0.762 µM; GI50 [6]: 0.214 µM; TGI [6]: 0.187 µM; GI50 [7]: 0.22 µM; TGI [7]: 0.372 µM; TGI [8]: 0.239 µM; TGI [11]: 0.0566 µM; GI50 [12]: 0.214 µM; GI50 ([12]; read-out: GI50): 0.19 µM; CC50 [12]: 0.644 µM; GI50 [13]: 0.184 µM; TGI [13]: 0.268 µM; CC50 [13]: 0.317 µM |
